Source: ChEMBL document CHEMBL3132763, “Repurposing human Aurora kinase inhibitors as leads for anti-protozoan drug discovery” (Medchemcomm, 2014)

Assays:
[1] = Cytotoxicity against human HepG2 cells after 48 hrs by MTT assay; type: cell-based; settings: read-out: TC50
Method in brief: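 HepG2 cells in supplemented MEM, 9570 cells/well, plated overnight at 37°C. Twelve 1.6-fold dilutions in duplicate, 57–10,000 ng/ml, 48 h. MTT added for 1 h at room temperature in the dark; formazan dissolved in acidified isopropanol; absorbance read. IC50 by sigmoidal variable-slope nonlinear regression; mefloquine served as plate control.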

Plasmodium falciparum [2] = assay: Antiprotozoal activity against chloroquine-resistant Plasmodium falciparum C2B assessed as growth inhibition after 72 hrs by SYBR Green dye-based fluorescence assay; type: functional, organism-based
Plasmodium falciparum [3] = assay: Antiprotozoal activity against chloroquine/mefloquine/pyrimethamine-resistant Plasmodium falciparum C235 assessed as growth inhibition after 72 hrs by SYBR Green dye-based fluorescence assay; type: functional, organism-based; settings: C235, 72 h
Method in brief: (§1)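 Laboratory strains (D6, TM91C235, W2) in long-term culture, late-ring/early-trophozoite stage, seeded into pre-dosed 384-well plates at 0.3% parasitemia and 2% hematocrit. Twelve two-fold dilutions from DMSO, final 0.5–10000 ng/ml, in duplicate or quadruplicate. Incubated 72 h at 37°C under 5% CO2/5% O2/90% N2. Lysis buffer with SYBR Green I (final 10x) added, then 24 h dark at room temperature. Fluorescence read; IC50/IC90 from sigmoidal variable-slope fit. Chloroquine 2000 ng/ml batch control.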

Plasmodium falciparum [4] = assay: Antiprotozoal activity against Plasmodium falciparum D6 assessed as growth inhibition after 72 hrs by SYBR Green dye-based fluorescence assay; type: functional, organism-based; settings: D6, 72 h; method in brief: as §1
Leishmania major [5] = assay: Antiprotozoal activity against promastigote stage of Leishmania major assessed as growth inhibition after 44 hrs by AlamarBlue staining-based fluorescence assay; type: functional, organism-based
Trypanosoma brucei = assay: Antiprotozoal activity against Trypanosoma brucei 427 assessed as growth inhibition after 48 hrs by PrestoBlue-based fluorescence assay; type: functional, organism-based; settings: Trypanosoma brucei, 427, 48 h
Method in brief: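 T. brucei brucei strain 427 at 5 × 10^3 cells/well in HMI-9 with compound; 37°C, 5% CO2, 48 h. PrestoBlue added for a further 4 h; fluorescence read at ex 530 / em 590 nm.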

Leishmania major [6] = assay: Antiprotozoal activity against intracellular amastigote stage of Leishmania major infected in mouse […] cells assessed as growth inhibition after 96 hrs by luciferase reporter gene assay; type: functional, organism-based
Method in brief: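 RAW 264.7 macrophages (10,000/well, DMEM/10% HIFBS, 24 h at 37°C) infected overnight with luciferase-expressing L. major promastigotes (100,000/well), then washed three times. Twelve two-fold dilutions in duplicate, final 0.5–10,000 ng/ml, 96 h at 37°C, 5% CO2. Luciferin added for 30 min; luminescence read. IC50 by sigmoidal variable-slope nonlinear regression.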

Plasmodium falciparum [7] = assay: Antiprotozoal activity against chloroquine-resistant Plasmodium falciparum W2 assessed as growth inhibition after 72 hrs by SYBR Green dye-based fluorescence assay; type: functional, organism-based; settings: W2, 72 h; method in brief: as §1
[8] = Selectivity ratio of TC50 for human HepG2 cells to EC50 for Plasmodium falciparum D6; type: ADME, cell-based

Structure (SMILES) | CC50 at 48 h [1] [nM] | EC50 (Plasmodium falciparum [2]) [nM] | EC50 (Plasmodium falciparum [3]) [nM] | EC50 (Plasmodium falciparum [4]) [nM] | EC50 (Leishmania major [5]) [nM] | EC50 (Trypanosoma brucei) [nM] | EC50 (Leishmania major [6]) [nM] | EC50 (Plasmodium falciparum [7]) [nM] | selectivity ratio [8]
CC(=O)N1C(=O)/C(=C(\Nc2ccc(CN3CCCCC3)cc2)c2ccccc2)c2cc([N+](=O)[O-])ccc21 | > 6000 | 249 | 271 | 275 | 1080 | 130 | 2040 | 307 | –
CC(=O)N1C(=O)/C(=C(\Nc2ccc(CN3CCCCC3)cc2)c2ccccc2)c2cc(N)ccc21 | 1810 | 210 | 243 | 218 | > 4000 | 3250 | > 4000 | 241 | –
Nc1ccc2c(c1)/C(=C(/Nc1ccc(CN3CCCCC3)cc1)c1ccccc1)C(=O)N2 | > 6000 | 175 | 176 | 199 | 790 | 1160 | > 4000 | 228 | –
CS(=O)(=O)Nc1ccc2c(c1)/C(=C(/Nc1ccc(CN3CCCCC3)cc1)c1ccccc1)C(=O)N2 | 200 | – | 58 | 52 | 390 | 20 | > 4000 | 86 | –
O=C1Nc2ccc(NS(=O)(=O)c3ccccc3)cc2/C1=C(/Nc1ccc(CN2CCCCC2)cc1)c1ccccc1 | 3290 | 82 | 120 | 107 | 850 | 10 | 1910 | 144 | –
CC(=O)Nc1ccc2c(c1)/C(=C(/Nc1ccc(CN3CCCCC3)cc1)c1ccccc1)C(=O)N2 | > 6000 | 56 | 74 | 68 | 1520 | 150 | > 4000 | 88 | –
CCS(=O)(=O)Nc1ccc2c(c1)/C(=C/Nc1ccc(CN3CCCCC3)cc1)C(=O)N2 | 5000 | 173 | 242 | 241 | 2770 | 1320 | > 4000 | 273 | –
CCS(=O)(=O)Nc1ccc2c(c1)/C(=C(\C)Nc1ccc(CN3CCCCC3)cc1)C(=O)N2 | > 6000 | 1060 | 1190 | 1360 | > 4000 | 3360 | > 4000 | 1260 | –
CC/C(Nc1ccc(CN2CCCCC2)cc1)=C1/C(=O)Nc2ccc(NS(=O)(=O)CC)cc21 | > 6000 | 143 | 255 | 233 | 2800 | 1790 | > 4000 | 347 | –
CCCC/C(Nc1ccc(CN2CCCCC2)cc1)=C1/C(=O)Nc2ccc(NS(=O)(=O)CC)cc21 | > 6000 | 148 | 170 | 167 | 2600 | 1670 | > 4000 | 217 | –
CCS(=O)(=O)Nc1ccc2c(c1)/C(=C(/NC1CCN(C)CC1)c1ccccc1)C(=O)N2 | > 10000 | > 15000 | > 15000 | > 15000 | > 4000 | > 50000 | > 4000 | > 15000 | –
CCS(=O)(=O)Nc1ccc2c(c1)/C(=C(/Nc1ccccc1)c1ccccc1)C(=O)N2 | 4700 | 117 | 118 | 109 | > 4000 | 1440 | > 4000 | 143 | 50
CCS(=O)(=O)Nc1ccc2c(c1)/C(=C(/Nc1ccc(C)cc1)c1ccccc1)C(=O)N2 | 3100 | 1570 | 1640 | 1610 | 2600 | 370 | > 4000 | 2490 | –
CCS(=O)(=O)Nc1ccc2c(c1)/C(=C(/Nc1ccc(CN3CCOCC3)cc1)c1ccccc1)C(=O)N2 | 1310 | – | 31 | 54 | 940 | 100 | 1680 | 77 | –
CCS(=O)(=O)Nc1ccc2c(c1)/C(=C(/Nc1ccc(N3CCCCC3)cc1)c1ccccc1)C(=O)N2 | > 6000 | 735 | 647 | 595 | 620 | 1530 | > 4000 | 832 | –
O=C1Nc2ccccc2/C1=C(/Nc1ccc(CN2CCCCC2)cc1)c1ccccc1 | > 6000 | 160 | 227 | 230 | 770 | 70 | > 4000 | 273 | –
CO[C@@H](C(=O)N1Cc2n[nH]c(NC(=O)c3ccc(N4CCN(C)CC4)cc3)c2C1)c1ccccc1 [DANUSERTIB] | 4000 | – | – | 857 | > 21000 | – | – | – | –
CCS(=O)(=O)Nc1ccc2c(c1)/C(=C(/Nc1ccc(CN3CCCCC3)cc1)c1ccccc1)C(=O)N2 [HESPERADIN] | < 200 | 14 | 10 | 10 | 120 | 60 | 2370 | 21 | –
Cc1cc(Nc2cc(N3CCN(C)CC3)nc(Sc3ccc(NC(=O)C4CC4)cc3)n2)n[nH]1 [TOZASERTIB] | 3300 | – | – | 838 | > 21000 | 10000 | – | – | –
